Data: ChEMBL document CHEMBL1158120, “Cytotoxic oxygenated triterpenoid saponins from Symplocos chinensis” (J Nat Prod, 2006)
pIC50: −log10 of the molar value.

What was measured:
Assay type in all cases: functional, cell-based
HCT-8 = experiment: Cytotoxicity against human HCT8 cells by MTT assay
Procedure, shortened: (§1)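 MTT read-out of tumour-cell viability. IC50 values in µM are reported as means of three independent experiments.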

Bel-7402 = experiment: Cytotoxicity against human Bel-7402 cells by MTT assay; procedure, shortened: as §1
BGC-823 = experiment: Cytotoxicity against human BGC-823 cells by MTT assay; procedure, shortened: as §1
A549 = experiment: Cytotoxicity against human A549 cells by MTT assay; procedure, shortened: as §1
A2780 = experiment: Cytotoxicity against human A2780 cells by MTT assay; procedure, shortened: as §1

Structure (SMILES) | pIC50 (HCT-8) | pIC50 (Bel-7402) | pIC50 (BGC-823) | pIC50 (A549) | pIC50 (A2780)
CCOC(=O)[C@H]1O[C@@H](O[C@H]2CC[C@]3(C)[C@H]4CC=C5[C@@H]6CC(C)(C)[C@@H](OC(=O)/C=C(/C)CCC=C(C)C)[C@H](OC(=O)C(C)CC)[C@]6(CO)[C@H](O)[C@H](O)[C@@]5(C)[C@]4(C)CC[C@H]3C2(C)C)[C@H](O[C@@H]2O[C@H](CO)[C@@H](O)[C@H](O)[C@H]2O)[C@@H](O)[C@@H]1O[C@@H]1O[C@@H](CO)[C@H](O)[C@H]1O (some centres undefined) [SYMPLOCOSOSIDE Q] | < 5.00 | < 5.00 | < 5.00 | < 5.00 | 5.26
CCCCOC(=O)[C@H]1O[C@@H](O[C@H]2CC[C@]3(C)[C@H]4CC=C5[C@@H]6CC(C)(C)[C@@H](OC(=O)/C=C(\C)CCC=C(C)C)[C@H](OC(=O)C(C)CC)[C@]6(CO)[C@H](O)[C@H](O)[C@@]5(C)[C@]4(C)CC[C@H]3C2(C)C)[C@H](O[C@@H]2O[C@H](CO)[C@@H](O)[C@H](O)[C@H]2O)[C@@H](O)[C@@H]1O[C@@H]1O[C@@H](CO)[C@H](O)[C@H]1O (some centres undefined) [SYMPLOCOSOSIDE D] | < 5.00 | 5.72 | < 5.00 | < 5.00 | 5.76
CC(=O)O[C@@H]1[C@@H](O[C@@H]2O[C@H](CO)[C@@H](O)[C@H](O)[C@H]2O)[C@H](O[C@H]2CC[C@]3(C)[C@H]4CC=C5[C@@H]6CC(C)(C)[C@@H](OC(=O)/C=C(/C)CCC=C(C)C)[C@H](OC(=O)C(C)C)[C@]6(CO)[C@H](O)[C@H](O)[C@@]5(C)[C@]4(C)CC[C@H]3C2(C)C)O[C@H](C(=O)O)[C@H]1O[C@@H]1O[C@@H](CO)[C@H](O)[C@H]1O [SYMPLOCOSOSIDE L] | 5.77 | 5.57 | < 5.00 | < 5.00 | 5.62
CCC(C)C(=O)O[C@H]1[C@H](OC(=O)/C=C(/C)CCC=C(C)C)C(C)(C)C[C@H]2C3=CC[C@@H]4[C@@]5(C)CC[C@H](O[C@@H]6O[C@H](C(=O)O)[C@@H](O[C@@H]7O[C@@H](CO)[C@H](O)[C@H]7O)[C@H](OC(C)=O)[C@H]6O[C@@H]6O[C@H](CO)[C@@H](O)[C@H](O)[C@H]6O)C(C)(C)[C@@H]5CC[C@@]4(C)[C@]3(C)[C@@H](O)[C@@H](O)[C@]21CO (some centres undefined) [SYMPLOCOSOSIDE G] | 5.70 | 5.74 | 5.72 | 5.68 | 5.85
CC1(C)C[C@H](O)[C@]2(CO)[C@H](O)[C@H](O)[C@]3(C)C(=CC[C@@H]4[C@@]5(C)CC[C@H](O)C(C)(C)[C@@H]5CC[C@]43C)[C@@H]2C1 | < 5.00 | < 5.00 | < 5.00 | < 5.00 | < 5.00
CCC(C)C(=O)O[C@H]1[C@H](OC(=O)/C=C/c2ccccc2)C(C)(C)C[C@H]2C3=CC[C@@H]4[C@@]5(C)CC[C@H](O[C@@H]6O[C@H](CO)[C@@H](O[C@@H]7O[C@@H](CO)[C@H](O)[C@H]7O)[C@H](OC(C)=O)[C@H]6O[C@@H]6O[C@H](CO)[C@@H](O)[C@H](O)[C@H]6O)C(C)(C)[C@@H]5CC[C@@]4(C)[C@]3(C)[C@@H](O)[C@@H](O)[C@]21CO (some centres undefined) [SYMPLOCOSOSIDE Y] | < 5.00 | < 5.00 | < 5.00 | < 5.00 | 5.47
CCC(C)C(=O)O[C@H]1[C@H](OC(=O)/C=C(/C)CCC=C(C)C)C(C)(C)C[C@H]2C3=CC[C@@H]4[C@@]5(C)CC[C@H](O[C@@H]6O[C@H](C(=O)OC)[C@@H](O[C@@H]7O[C@@H](CO)[C@H](O)[C@H]7O)[C@H](OC(C)=O)[C@H]6O[C@@H]6O[C@H](CO)[C@@H](O)[C@H](O)[C@H]6O)C(C)(C)[C@@H]5CC[C@@]4(C)[C@]3(C)[C@@H](O)[C@@H](O)[C@]21CO (some centres undefined) [SYMPLOCOSOSIDE I] | 5.77 | 5.57 | < 5.00 | < 5.00 | 5.49
CCCCOC(=O)[C@H]1O[C@@H](O[C@H]2CC[C@]3(C)[C@H]4CC=C5[C@@H]6CC(C)(C)[C@@H](OC(=O)/C=C(/C)CCC=C(C)C)[C@H](OC(=O)C(C)CC)[C@]6(CO)[C@H](O)[C@H](O)[C@@]5(C)[C@]4(C)CC[C@H]3C2(C)C)[C@H](O[C@@H]2O[C@H](CO)[C@@H](O)[C@H](O)[C@H]2O)[C@@H](O)[C@@H]1O[C@@H]1O[C@@H](CO)[C@H](O)[C@H]1O (some centres undefined) [SYMPLOCOSOSIDE C] | 5.54 | 5.82 | 5.37 | < 5.00 | 5.89
COC(=O)[C@H]1O[C@@H](O[C@H]2CC[C@]3(C)[C@H]4CC=C5[C@@H]6CC(C)(C)[C@@H](OC(=O)/C=C(/C)CCC=C(C)C)[C@H](OC(=O)c7ccccc7)[C@]6(CO)[C@H](O)[C@H](O)[C@@]5(C)[C@]4(C)CC[C@H]3C2(C)C)[C@H](O[C@@H]2O[C@H](CO)[C@@H](O)[C@H](O)[C@H]2O)[C@@H](OC(C)=O)[C@@H]1O[C@@H]1O[C@@H](CO)[C@H](O)[C@H]1O [SYMPLOCOSOSIDE K] | 5.62 | 5.29 | < 5.00 | 5.40 | 6.10
CCC(C)C(=O)O[C@H]1[C@H](OC(=O)/C=C(\C)CCC=C(C)C)C(C)(C)C[C@H]2C3=CC[C@@H]4[C@@]5(C)CC[C@H](O[C@@H]6O[C@H](C(=O)O)[C@@H](O[C@@H]7O[C@@H](CO)[C@H](O)[C@H]7O)[C@H](OC(C)=O)[C@H]6O[C@@H]6O[C@H](CO)[C@@H](O)[C@H](O)[C@H]6O)C(C)(C)[C@@H]5CC[C@@]4(C)[C@]3(C)[C@@H](O)[C@@H](O)[C@]21CO (some centres undefined) [SYMPLOCOSOSIDE H] | 5.68 | 5.59 | 5.60 | 5.57 | 5.85
CCC(C)C(=O)O[C@H]1[C@H](OC(=O)c2ccccc2)C(C)(C)C[C@H]2C3=CC[C@@H]4[C@@]5(C)CC[C@H](O[C@@H]6O[C@H](C(=O)O)[C@@H](O[C@@H]7O[C@@H](CO)[C@H](O)[C@H]7O)[C@H](OC(C)=O)[C@H]6O[C@@H]6O[C@H](CO)[C@@H](O)[C@H](O)[C@H]6O)C(C)(C)[C@@H]5CC[C@@]4(C)[C@]3(C)[C@@H](O)[C@@H](O)[C@]21CO (some centres undefined) [SYMPLOCOSOSIDE P] | < 5.00 | < 5.00 | < 5.00 | < 5.00 | 5.48
CC(C)=CCC/C(C)=C\C(=O)O[C@H]1[C@H](OC(=O)C(C)C)[C@]2(CO)[C@H](O)[C@H](O)[C@]3(C)C(=CC[C@@H]4[C@@]5(C)CC[C@H](O)C(C)(C)[C@@H]5CC[C@]43C)[C@@H]2CC1(C)C | < 5.00 | < 5.00 | < 5.00 | < 5.00 | < 5.00
CCCCOC(=O)[C@H]1O[C@@H](O[C@H]2CC[C@]3(C)[C@H]4CC=C5[C@@H]6CC(C)(C)[C@@H](OC(=O)/C=C/c7ccccc7)[C@H](OC(=O)C(C)CC)[C@]6(CO)[C@H](O)[C@H](O)[C@@]5(C)[C@]4(C)CC[C@H]3C2(C)C)[C@H](O[C@@H]2O[C@H](CO)[C@@H](O)[C@H](O)[C@H]2O)[C@@H](O)[C@@H]1O[C@@H]1O[C@@H](CO)[C@H](O)[C@H]1O (some centres undefined) [SYMPLOCOSOSIDE E] | < 5.00 | 5.77 | < 5.00 | < 5.00 | 5.77
CC(=O)O[C@@H]1[C@@H](O[C@@H]2O[C@H](CO)[C@@H](O)[C@H](O)[C@H]2O)[C@H](O[C@H]2CC[C@]3(C)[C@H]4CC=C5[C@@H]6CC(C)(C)C[C@H](OC(=O)/C=C(/C)CCC=C(C)C)[C@]6(CO)[C@H](O)[C@H](O)[C@@]5(C)[C@]4(C)CC[C@H]3C2(C)C)O[C@H](C(=O)O)[C@H]1O[C@@H]1O[C@@H](CO)[C@H](O)[C@H]1O [SYMPLOCOSOSIDE O] | 5.77 | 5.62 | < 5.00 | < 5.00 | < 5.00
COc1cccc2c1C(=O)c1c(O)c3c(c(O)c1C2=O)C[C@@](O)(C(=O)CO)C[C@@H]3O[C@H]1C[C@H](N)[C@H](O)[C@H](C)O1 [DOXORUBICIN] | 6.10 | 6.00 | 6.00 |  | 7.00
CCC(C)C(=O)O[C@H]1[C@H](OC(=O)/C=C/c2ccccc2)C(C)(C)C[C@H]2C3=CC[C@@H]4[C@@]5(C)CC[C@H](O[C@@H]6O[C@H](CO)[C@@H](O[C@@H]7O[C@@H](CO)[C@H](O)[C@H]7O)[C@H](O)[C@H]6O[C@@H]6O[C@H](CO)[C@@H](O)[C@H](O)[C@H]6O)C(C)(C)[C@@H]5CC[C@@]4(C)[C@]3(C)[C@@H](O)[C@@H](O)[C@]21CO (some centres undefined) [SYMPLOCOSOSIDE X] | 5.77 | 5.74 | < 5.00 | 5.68 | 5.80
CC(=O)O[C@@H]1[C@@H](O[C@@H]2O[C@H](CO)[C@@H](O)[C@H](O)[C@H]2O)[C@H](O[C@H]2CC[C@]3(C)[C@H]4CC=C5[C@@H]6CC(C)(C)[C@@H](OC(=O)/C=C(/C)CCC=C(C)C)[C@H](OC(=O)c7ccccc7)[C@]6(CO)[C@H](O)[C@H](O)[C@@]5(C)[C@]4(C)CC[C@H]3C2(C)C)O[C@H](C(=O)O)[C@H]1O[C@@H]1O[C@@H](CO)[C@H](O)[C@H]1O [SYMPLOCOSOSIDE J] | 5.68 | 5.77 | 5.74 | 5.52 | 5.85
CC(C)=CCC/C(C)=C\C(=O)O[C@H]1CC(C)(C)C[C@H]2C3=CC[C@@H]4[C@@]5(C)CC[C@H](O)C(C)(C)[C@@H]5CC[C@@]4(C)[C@]3(C)[C@@H](O)[C@@H](O)[C@@]12CO | < 5.00 | < 5.00 | < 5.00 | < 5.00 | < 5.00
